Laboratory results taken from article PMC2821697 (Bioorganic & medicinal chemistry, 2009).

What was measured:
[1] = tested on: SK-BR-3 (HER2 over-expressing breast cancer); test: Cell growth inhibition assay; type: cell-based, human; details: for cancer cell line selectivity: fold more potent against SK-BR-3 compared with other cancer cell lines tested: SK-BR-3 versus six additional tested cancer cell lines; for ED50 against SK-BR-3: mean ED50+SEM, 2 or more independent tests, SRB, 72 h
In short: (§1)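 Trypsinized cells were seeded in 96-well plates, then exposed 72 h to test compound from DMSO-diluted stock. Cells were TCA-fixed, stained with 0.4% SRB for 10 min, and dye solubilized in trizma base; A515. ED50 is the concentration halving net protein increase, mean ± SEM of ≥2 independent determinations.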

[2] = tested on: KB (nasopharyngeal carcinoma); test: Cell growth inhibition assay; type: cell-based; details: Homo sapiens, 72 h, read-out: ED50 against KB
In short: as §1

[3] = tested on: SK-BR-3 breast cancer cell line; test: MTT assay, SK-BR-3; type: cell-based, human; details: 72 h, single experiment
[4] = tested on: 184A1 normal breast cell line; test: MTT assay, 184A1 normal breast cell line; type: cell-based; details: 72 h, single experiment
In short: (§2)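 184A1 and MCF10A were from ATCC. Cells were seeded at 5000/well in the recommended growth medium and incubated overnight. Test compound dissolved in DMSO was then added, followed by 72 h at 37 °C, 5% CO2. MTT reagent was added for 2 h, and formazan was read at OD 570. Data are mean and standard deviation of replicates from a single experiment.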

[5] = tested on: MCF10A normal breast cell line; test: MTT assay, MCF10A normal breast cell line; type: cell-based; details: 72 h, single experiment
In short: as §2

[6] = tested on: MDA-MB-231 (estrogen receptor negative breast cancer); test: Cell growth inhibition assay; type: cell-based; details: Homo sapiens, MDA-MB-231, 72 h, read-out: ED50 against MDA-MB-231
In short: as §1

A549 (human lung cancer) = test: Cell growth inhibition assay; type: cell-based; details: A549, 72 h, read-out: ED50 against A549
In short: as §1

DU145 (prostate cancer) = test: Cell growth inhibition assay; type: cell-based; details: Homo sapiens, DU-145, 72 h, read-out: ED50 against DU145

Row | Structure (SMILES) | IC50 [2] [µM] | cancer cell line selectivity: fold more potent against SK-BR-3 compared with other cancer cell lines tested [1] | ED50 against SK-BR-3 [1] [µM] | further results
1 | CCOc1cccc(-c2cc3occ(C)c3c(=O)o2)c1 [Compound 12, 6-(3-Ethoxyphenyl)-3-methyl-4H-furo[3,2-c]pyran-4-one] |  |  | 0.67 ± 0.03 | 
2 | Cc1cccc(-c2cc3occ(C)c3c(=O)o2)c1 [Compound 10, 3-Methyl-6-m-tolyl-4H-furo[3,2-c]pyran-4-one] |  |  | 1.50 ± 0.04 | 

More lines, main results first:

Row | IC50 [2] [µM] | Structure (SMILES) | cancer cell line selectivity: fold more potent against SK-BR-3 compared with other cancer cell lines tested [1] | ED50 against SK-BR-3 [1] [µM] | further results
3 | > 69.9 | COc1cc(OC)cc(-c2cc3occ(C)c3c(=O)o2)c1 [Compound 25, 6-(3,5-Dimethoxyphenyl)-3-methyl-4H-furo[3,2-c]pyran-4-one] | 100- to 250 fold | 0.28 ± 0.01 | potency against SK-BR-3 relative to 1 ([1]; ED50 compared with neo-tanshinlactone (1)): approximately threefold; interpolated ED50 against SK-BR-3 [3]: 1.0 µM; interpolated ED50 against 184A1 [4]: 16.8 µM; interpolated ED50 against MCF10A [5]: > 35.0 µM
4 | > 37.9 | Cc1cccc2c1ccc1c3occ(C)c3c(=O)oc21 [Compound 1, Neo-tanshinlactone] |  |  | IC50 [6]: 37.9 ± 1.4 µM; IC50 (A549 (human lung cancer)): 54.2 ± 3.4 µM; IC50 (DU145 (prostate cancer)): 58.3 ± 2 µM
5 | > 63.3 | COc1cc(-c2cc3occ(C)c3c(=O)o2)cc(OC)c1OC [Compound 27, 3-Methyl-6-(3,4,5-trimethoxyphenyl)-4H-furo[3,2-c]pyran-4-one] | 100- to 250 fold | 0.44 ± 0.01 | 
6 | > 78.1 | COc1cccc(-c2cc3occ(C)c3c(=O)o2)c1 [Compound 11, 6-(3-Methoxyphenyl)-3-methyl-4H-furo[3,2-c]pyran-4-one] |  |  | 
